The record followed here is ChEMBL document CHEMBL4145643, “Antiplasmodial β-Triketone-Flavanone Hybrids from the Flowers of the Australian Tree Corymbia torelliana” (J Nat Prod, 2018).

For series [1], the system named is Plasmodium falciparum. Briefly: Antiplasmodial activity against drug-sensitive Plasmodium falciparum 3D7 ring stage infected in human erythrocytes after 72 hrs by DAPI staining based method. Conditions: 3D7, 72 h. Format: functional, organism-based. A digest of the protocol: (§1)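 Sorbitol-synchronized ring-stage parasites in O+ erythrocytes (2% parasitemia, 0.3% hematocrit), culture medium RPMI-1640 with Albumax and human serum. 16-point dilution series, 40 μM to 0.5 nM, 72 h at 95% N2/5% O2/5% CO2. Parasites stained with DAPI in Triton X-100/saponin permeabilization buffer, counted by confocal imaging. Normalized to 0.4% DMSO and 5 μM puromycin controls. IC50 from four-parameter logistic fit.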

Series [2] has as its system HEK293. The series is described as follows: Cytotoxicity against human HEK293 cells at 40 uM after 72 hrs by resazurin dye based fluorescence assay. It is filed as cell-based. Particulars: hek293, 72 h. A digest of the protocol: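 HEK293 cells grown in DMEM with 10% FBS, seeded at 2000 cells/well 24 h before dosing. Compounds given as in the parasite assay (top 40 μM), 72 h at 37 °C and 5% CO2. Medium then replaced with 44 μM resazurin; fluorescence (530/595 nm) read after a further 5–6 h. Normalized to in-plate controls.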
(Resazurin is reduced to fluorescent resorufin, in cell work by metabolically active cells.)

Series [3] has as its system Plasmodium falciparum. Briefly: Antiplasmodial activity against 4-aminoquinoline/antifolates-resistant Plasmodium falciparum Dd2 ring stage infected in human erythrocytes after 72 hrs by DAPI staining based method. Format: functional, organism-based. Particulars: Dd2, 72 h. A digest of the protocol:
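Sorbitol-synchronized ring-stage parasites at 2% parasitemia, 0.3% hematocrit in human O+ erythrocytes. 16-point concentration-response, 40 μM to 0.5 nM. DAPI added in permeabilization buffer (Triton X-100, saponin, EDTA). Parasites counted by confocal high-content imaging. Normalized to DMSO and 5 μM puromycin controls. IC50 from four-parameter logistic fit.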

Series [4] relates to Plasmodium falciparum. The series is described as follows: Antiplasmodial activity against 4-aminoquinoline/antifolates-resistant Plasmodium falciparum Dd2 ring stage infected in human erythrocytes at 40 uM after 72 hrs by DAPI staining based method. Format: functional. A digest of the protocol: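 Sorbitol-synchronized ring-stage parasites at 2% parasitemia, 0.3% hematocrit in human O+ erythrocytes. Culture medium: RPMI-1640 with glutamine, hypoxanthine, Albumax, human serum. 16-point concentration-response, 40 μM to 0.5 nM. Incubated 72 h under 95% N2, 5% O2, 5% CO2. DAPI added in permeabilization buffer (Triton X-100, saponin, EDTA). Parasites counted by confocal high-content imaging. Normalized to DMSO and 5 μM puromycin controls. IC50 from four-parameter logistic fit.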

The test system of series [5] is Plasmodium falciparum. Briefly: Antiplasmodial activity against drug-sensitive Plasmodium falciparum 3D7 ring stage infected in human erythrocytes at 40 uM after 72 hrs by DAPI staining based method. It is filed as functional, organism-based. A digest of the protocol: as §1

pIC50: −log10 of the molar value. Activity calls are given as the source filed them. The calls are words filed in the database; no cut-off is given here.

For orientation: pIC50 means the IC50 on a negative log10 scale, so that one unit is a factor of ten. High values mean a low IC50, low ones a high IC50. Take `Cc1c(O)c([C@H](CC(C)C)C2=C(O)C(C)(C)C(=O)C(C)(C)C2=O)c(O)c2c1O[C@H](c1ccccc1)CC2=O`: the negative-log IC50 (pIC50) in series [1] is 5.49. In addition, the Activity in series [2] (40 µM) worked out at 75%.

Take `Cc1c2c(c(O)c3c1OC1=C(C(=O)C(C)(C)C(=O)C1(C)C)C3CC(C)C)C(=O)C[C@@H](c1ccccc1)O2` (stereo not given in full): the pIC50 in series [1] is 5.01; in series [3] it was 4.92. Further, the Activity entry in series [2] (40 µM) is on record as “Non-Toxic”.

Regarding `C[C@H]1[C@@H](O)O[C@@H]2O[C@@]3(C)CC[C@H]4[C@H](C)CC[C@@H]1[C@@]24OO3` [ARTENIMOL], the pIC50 is 9.40 in series [1] and 9.37 in series [3]. The compound also returned an Activity in series [2] (20 µM, in the assay text read “at 20 uM” for “at 40 uM”) of 83%.

In series [1], `C[C@H]1[C@H](OC(=O)CCC(=O)O)O[C@@H]2O[C@@]3(C)CC[C@H]4[C@H](C)CC[C@@H]1[C@@]24OO3` [ARTESUNATE] gave a pIC50 of 9.00. Further, in series [2] (20 µM, in the assay text read “20 uM” for “40 uM”), the Activity amounted to 94%.

`Cc1c(O)c2c(c3c1OC1=C(C(=O)C(C)(C)C(=O)C1(C)C)[C@@H]3CC(C)C)O[C@H](c1ccccc1)CC2=O`: the pIC50 in series [1] was 5.14. In addition, the Activity result in series [2] (40 µM) is on record as “Non-Toxic”.

Take `Cc1c(O)c2c(c3c1OC1=C(C(=O)C(C)(C)C(=O)C1(C)C)[C@H]3CC(C)C)O[C@H](c1ccccc1)CC2=O`: in series [1], the negative logarithm of the IC50 (pIC50) was 5.14. Also, the Activity result in series [2] (40 µM) is recorded as “Non-Toxic”.

For the compound `CCc1nc(N)nc(N)c1-c1ccc(Cl)cc1` [PYRIMETHAMINE], the Activity in series [4] and in series [2] (40 µM) was 62% each time.

For `CC(C)C[C@H]1C[C@@]2(CC[C@H]3C[C@@H]2C3(C)C)OC2=C1C(=O)C(C)(C)C(=O)C2(C)C`, in series [4], the result was inactive. Also, in series [1], the pIC50 is 4.78. Also, the Activity result in series [2] (40 µM) is given as “Non-Toxic”.

With `CCN(CC)CCCC(C)Nc1ccnc2cc(Cl)ccc12` (stereo not given) [CHLOROQUINE], the Activity result in series [2] (40 µM) is “Non-Toxic”.

For the compound `CC(C)CC[C@]1(O)[C@H](O)C(C)(C)[C@@H](O)C(C)(C)[C@@H]1O`, the result in series [4] and in series [5] was inactive. The Activity entry in series [2] (40 µM) is reported as “Non-Toxic”.

In series [1], `Cc1c(O)c([C@@H](CC(C)C)C2=C(O)C(C)(C)C(=O)C(C)(C)C2=O)c(O)c2c1O[C@H](c1ccccc1)CC2=O` showed a negative logarithm of the IC50 (pIC50) of 5.49. Further, the Activity in series [2] (40 µM) worked out at 75%.
